Data reported in article PMC6880868 (Cancer cell, 2019).
Read-outs that look alike come from different tables or passages of the source.

Tests used:
[1] = target: T1, STAT3 (Homo sapiens, UniProt P40763); experiment: STAT3 protein degradation in human cells; type: cell-based; conditions: for effect on SD-36-induced depletion of STAT3 protein: co-treatment with SD-36; for effect on the levels of STAT3 protein: 10 μM, 3 hr MOLM-16 or 24 hr SU-DHL-1
Method in brief: (§1)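 Treated cells were lysed in cell lysis buffer, resolved by SDS-PAGE, transferred to PVDF and probed by immunoblotting.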
Target sequence in this assay (P40763 whole entry): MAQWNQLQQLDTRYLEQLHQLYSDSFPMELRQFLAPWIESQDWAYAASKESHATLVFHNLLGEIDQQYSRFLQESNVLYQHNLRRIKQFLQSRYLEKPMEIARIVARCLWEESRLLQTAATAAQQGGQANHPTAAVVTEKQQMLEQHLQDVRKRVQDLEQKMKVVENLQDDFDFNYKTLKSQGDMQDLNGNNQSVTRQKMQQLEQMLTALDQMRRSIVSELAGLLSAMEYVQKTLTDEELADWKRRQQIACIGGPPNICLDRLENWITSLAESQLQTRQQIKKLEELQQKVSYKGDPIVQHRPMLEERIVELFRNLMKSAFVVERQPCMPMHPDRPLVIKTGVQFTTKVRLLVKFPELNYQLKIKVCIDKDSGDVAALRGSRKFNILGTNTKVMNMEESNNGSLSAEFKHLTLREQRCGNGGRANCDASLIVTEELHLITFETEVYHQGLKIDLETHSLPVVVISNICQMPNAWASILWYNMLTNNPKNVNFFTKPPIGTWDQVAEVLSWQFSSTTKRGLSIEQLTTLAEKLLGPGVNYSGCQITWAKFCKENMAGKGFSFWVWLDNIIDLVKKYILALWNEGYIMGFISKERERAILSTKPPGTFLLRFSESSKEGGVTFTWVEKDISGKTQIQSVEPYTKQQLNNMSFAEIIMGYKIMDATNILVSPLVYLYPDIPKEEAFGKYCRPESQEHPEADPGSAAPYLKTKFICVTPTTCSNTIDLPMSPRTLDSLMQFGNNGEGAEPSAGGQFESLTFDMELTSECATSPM

[2] = tested on: SU-DHL-1; experiment: RNA-seq analysis, SU-DHL-1; type: cell-based, human; conditions: SU-DHL-1, 24 hr
[3] = tested on: MOLM-16 and SU-DHL-1 cell lines; experiment: Cell cycle analysis by flow cytometry; type: cell-based, human; conditions: 1 μM, 48 hr
Method in brief: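 After treatment, cells were washed twice in cold PBS and fixed overnight in 50% ethanol. They were stained 1 hr at 4°C with PI (50 μg/ml) plus DNase-free RNase A (0.2 μg/ml), then analysed by flow cytometry.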

[4] = target: monomeric and dimeric STAT3 protein (Homo sapiens, UniProt P40763); experiment: Native electrophoresis and immunoblotting of STAT3 monomer/dimer; type: cell-based; conditions: MOLM-16, 5 hr
Sequence of monomeric and dimeric STAT3 protein (P40763 whole entry): as above

[5] = tested on: MOLM-16 cells; experiment: RNA-seq analysis, MOLM-16; type: cell-based, human; conditions: MOLM-16, 24 hr
[6] = target: transcriptional activity of STAT3; experiment: STAT3-luciferase reporter assay; type: cell-based, human
[7] = target: T1, STAT3; experiment: Pharmacodynamics: STAT3 protein in xenograft tumors; type: in vivo, NOD/SCID mice bearing human xenograft tumors; conditions: 100 mg/kg i.v.
Target sequence in this assay (P40763 whole entry): as above

[8] = target: T1, STAT3; experiment: Fluorescence polarization; type: binding
Method in brief: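 Competitive fluorescence polarisation assay. Recombinant STAT3 (25 nM) was premixed 5 min with 2.5 nM 5-FAM-labelled STAT3 SH2-domain ligand. The mix was added to serially diluted test compound and read after 1 hr at room temperature. Buffer: 50 mM NaCl, 10 mM HEPES pH 7.5, 1 mM EDTA, 0.01% Triton X-100, 2 mM DTT. IC50 came from nonlinear regression and was converted to Ki.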
Target sequence in this assay (P40763 127-688): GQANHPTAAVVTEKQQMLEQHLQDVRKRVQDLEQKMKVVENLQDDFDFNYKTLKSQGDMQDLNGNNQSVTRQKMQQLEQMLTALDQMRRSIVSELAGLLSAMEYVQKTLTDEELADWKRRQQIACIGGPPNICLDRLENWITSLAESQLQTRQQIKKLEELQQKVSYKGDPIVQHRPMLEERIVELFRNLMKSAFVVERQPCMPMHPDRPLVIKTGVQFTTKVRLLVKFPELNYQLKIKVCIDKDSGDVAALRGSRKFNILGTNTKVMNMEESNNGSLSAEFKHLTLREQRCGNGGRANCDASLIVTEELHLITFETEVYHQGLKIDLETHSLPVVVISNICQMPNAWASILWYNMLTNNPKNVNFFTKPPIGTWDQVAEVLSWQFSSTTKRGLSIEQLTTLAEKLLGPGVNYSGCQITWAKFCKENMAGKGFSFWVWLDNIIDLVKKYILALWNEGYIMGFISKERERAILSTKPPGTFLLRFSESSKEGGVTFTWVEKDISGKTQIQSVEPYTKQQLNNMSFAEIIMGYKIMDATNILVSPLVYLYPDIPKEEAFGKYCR

[9] = tested on: MOLM-16; experiment: 4-day CellTiter Glo cell viability assay, MOLM-16; type: cell-based; conditions: Homo sapiens, MOLM16, 96 h, read-out: IC50, growth inhibition
[10] = tested on: leukemia and lymphoma cell lines; experiment: 4-day CellTiter Glo cell viability assay, leukemia and lymphoma cell line panel; type: cell-based, human
[11] = tested on: c-Myc; STAT3 Y705 phosphorylation; experiment: Immunoblotting of c-Myc and pSTAT3; type: cell-based, human; conditions: concentrations as high as 10 μM
Method in brief: as §1

[12] = target: STAT1 (Homo sapiens, UniProt P42224); experiment: Bio-Layer Interferometry binding, STAT1
Sequence of STAT1 (P42224 132-713): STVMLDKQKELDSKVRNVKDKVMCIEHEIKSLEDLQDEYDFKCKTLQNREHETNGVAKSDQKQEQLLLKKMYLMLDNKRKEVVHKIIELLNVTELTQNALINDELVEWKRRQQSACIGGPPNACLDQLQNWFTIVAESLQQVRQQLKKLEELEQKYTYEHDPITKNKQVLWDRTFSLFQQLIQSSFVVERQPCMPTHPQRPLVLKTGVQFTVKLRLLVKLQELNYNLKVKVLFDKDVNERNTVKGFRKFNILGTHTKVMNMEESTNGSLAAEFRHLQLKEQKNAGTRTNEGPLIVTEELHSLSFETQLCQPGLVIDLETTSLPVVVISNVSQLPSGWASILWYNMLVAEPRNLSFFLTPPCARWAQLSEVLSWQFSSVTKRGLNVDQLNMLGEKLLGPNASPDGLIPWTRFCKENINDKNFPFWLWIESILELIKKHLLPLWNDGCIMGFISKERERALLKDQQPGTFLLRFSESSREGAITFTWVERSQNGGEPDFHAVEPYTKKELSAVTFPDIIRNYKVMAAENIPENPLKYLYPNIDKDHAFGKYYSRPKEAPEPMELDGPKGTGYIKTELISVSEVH
Method in brief: (§2)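 Purified recombinant human STAT proteins were biotinylated, then direct binding of the test compound was measured by Bio-Layer Interferometry to give Kd.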

[13] = target: T1, STAT3; experiment: Bio-Layer Interferometry binding, STAT3
Method in brief: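 Recombinant human STAT3 was biotinylated and binding measured by Bio-Layer Interferometry for Kd. Selectivity was taken from Kd values against other STATs.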
Target sequence in this assay (P40763 127-688): as the sequence (P40763 127-688) above

[14] = tested on: ~5500 proteins quantified in each cell line; experiment: Multiplexed quantitative proteomics in cell lines; type: cell-based, human; conditions: 10 μM, 2.5 hr, three cell lines, p≤0.05
Method in brief: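 Cells were exposed to test compound, then analysed by multiplexed quantitative proteomics. Significance was assessed by Student's t-test.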

[15] = target: DNA binding activity of STAT3 (Homo sapiens, UniProt P40763); experiment: STAT3 DNA binding activity assay on nuclear extracts; type: cell-based; conditions: 10 μM, 8 hr, MOLM-16 and SU-DHL-1
Sequence of DNA binding activity of STAT3 (P40763 whole entry): as the sequence (P40763 whole entry) above
Method in brief: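 Nuclear extraction: cells were swelled 15 min on ice in hypotonic HEPES pH 7.9/10 mM KCl buffer with DTT and phosphatase/protease inhibitors. NP-40 was added (0.5% final), and nuclei were extracted 15 min at 4°C in 0.4 M NaCl HEPES buffer, then cleared at 5,000 × g. ELISA: 5 μg extract was bound 1 hr at room temperature in TransAM STAT ELISA wells. Wells then received STAT antibody (1:1000, 1 hr), HRP secondary (1 hr) and colour development.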

[16] = target: STAT4 (Homo sapiens, UniProt Q14765); experiment: Bio-Layer Interferometry binding, STAT4
Sequence of STAT4 (Q14765 133-705): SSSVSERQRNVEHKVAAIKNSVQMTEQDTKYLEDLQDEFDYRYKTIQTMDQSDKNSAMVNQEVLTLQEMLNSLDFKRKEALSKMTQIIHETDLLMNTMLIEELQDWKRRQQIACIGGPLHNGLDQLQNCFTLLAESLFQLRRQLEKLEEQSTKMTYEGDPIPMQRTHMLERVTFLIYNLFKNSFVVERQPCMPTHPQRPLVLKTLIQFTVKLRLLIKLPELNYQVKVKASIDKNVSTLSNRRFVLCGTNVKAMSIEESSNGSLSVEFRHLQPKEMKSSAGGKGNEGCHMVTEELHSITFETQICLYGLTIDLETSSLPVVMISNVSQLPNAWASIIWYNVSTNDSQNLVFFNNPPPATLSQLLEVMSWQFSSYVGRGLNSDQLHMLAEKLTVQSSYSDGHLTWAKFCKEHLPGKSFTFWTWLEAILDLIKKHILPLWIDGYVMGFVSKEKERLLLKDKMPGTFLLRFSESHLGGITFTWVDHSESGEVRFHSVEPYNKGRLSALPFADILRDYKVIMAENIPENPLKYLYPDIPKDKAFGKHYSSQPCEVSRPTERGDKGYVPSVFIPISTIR
Method in brief: as §2

[17] = tested on: MOLM-16 tumors; experiment: MOLM-16 xenograft efficacy; type: in vivo, NOD/SCID female mice; conditions: 100 mg/kg twice weekly for 4 weeks
Method in brief: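 NOD/SCID female mice were injected subcutaneously in 5 mg/ml Matrigel with MOLM-16 (3 × 10^6), SU-DHL-1 (1 × 10^7) or SUP-M2 (1 × 10^7) cells. At about 150 mm3, mice were size-matched and randomised. Test compound or vehicle (10% PEG400 + 90% PBS) was given on the indicated schedules. Tumours were measured 2–3 times weekly, with volume = length×width²/2. TGI was calculated from group medians.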

[18] = Homo sapiens, MOLM16, 24 h, read-out: IC50, transcriptional activity of STAT3
[19] = Homo sapiens, read-out: IC50, inhibition of transcriptional activity of STAT3

In the case of `NS(=O)(=O)OC[C@@H]1C[C@@H](n2ccc3c(N[C@H]4CCc5ccccc54)ncnc32)C[C@@H]1O` [MLN4924, reference compound], the “effect on SD-36-induced depletion of STAT3 protein” value (from here on “effect on SD-36-induced depletion”) [1] is reported as “blocked”.
For `CN1C(=O)CCC(N2Cc3c(C#CCCCCCC(=O)N4CC[C@H]5CC[C@@H](C(=O)N[C@@H](CCC(N)=O)C(=O)NC(c6ccccc6)c6ccccc6)N5C(=O)[C@@H](NC(=O)c5cc6cc(C(F)(F)P(=O)(O)O)ccc6[nH]5)C4)cccc3C2=O)C1=O` (stereo partly drawn) [SD-36Me, ((2-(((5S,8S,10aR)-8-(((S)-5-amino-1-(benzhydrylamino)-1,5-dioxopentan-2-yl)carbamoyl)-3-(8-(2-(1-methyl-2,6-dioxopipehdin-3-yl)-1-oxoisoindolin-4-yl)oct-7-ynoyl)-6-oxodecahydropyrrolo[1,2-a][1,5]diazocin-5-yl)carbamoyl)-1H-indol-5-yl)difluoromethyl)phosphonic acid], the “genes differentially regulated (≥2-fold, p≤0.05)” value [2] was 28 genes, the cell cycle effect [3] was “modest G1 arrest” and the “concentration diminishing STAT3 dimers” value [4] was ~ 10 μM. The “genes up- or down-regulated ≥2-fold (p≤0.05), total” value [5] was 13 genes, the IC50 ([6]; read-out: IC50, transcriptional activity of STAT3, MOLM-16 STAT3-dependent luciferase reporter cell line, 24 hr) was ~10000 nM and the “effect on the levels of STAT3 protein” value [1] was “no significant effect”. For the same compound, the “effect on protein levels of STAT3 in MOLM-16 tumors” value [7] was “no significant effect”.
Work on `CN1CC[C@H]2CC[C@@H](C(=O)N[C@@H](CCC(N)=O)C(=O)NCc3ccccc3)N2C(=O)[C@@H](NC(=O)c2cc3cc(C(F)(F)P(=O)(O)O)ccc3[nH]2)C1` [SI-108, ((2-(((5S,8S,10aR)-8-(((S)-5-amino-1-(benzylamino)-1,5-dioxopentan-2-yl)carbamoyl)-3-methyl-6-oxodecahydropyrrolo[1,2-a][1,5]diazocin-5-yl)carbamoyl)-1H-indol-5-yl)difluoromethyl)phosphonic acid] yielded an IC50 [6, 18] of ~10000 nM, an IC50 [6, 19] of ~3000 nM and a Ki [8] of 11 nM. The “effect on SD-36-induced depletion” value [1] was “blocked”.
In the case of `CC(=O)N1CC[C@H]2CC[C@@H](C(=O)N[C@@H](CCC(N)=O)C(=O)NC(c3ccccc3)c3ccccc3)N2C(=O)[C@@H](NC(=O)c2cc3cc(C(F)(F)P(=O)(O)O)ccc3[nH]2)C1` [SI-109, ((2-(((5S,8S,10aR)-3-acetyl-8-(((S)-5-amino-1-(benzhydrylamino)-1,5-dioxopentan-2-yl)carbamoyl)-6-oxodecahydropyrrolo[1,2-a][1,5]diazocin-5-yl)carbamoyl)-1H-indol-5-yl)difluoromethyl)phosphonic acid], the IC50 [9] is reported as ~3000 nM, the “cell lines with moderate growth-inhibitory activity” value ([10]; 18 leukemia and lymphoma cell lines) is reported as 1 of these 18 and the “growth-inhibitory activity in a large number of human cancer cell lines” value ([10]; initial testing) is reported as “no appreciable growth-inhibitory activity”. The “inhibition of STAT3 Y705 phosphorylation and suppression of c-Myc expression” value [11] was “ineffective”, the Kd [12] was 1000 to 2000 nM and the “concentration diminishing STAT3 dimers” value [4] was ~ 10 μM. The IC50 [6, 18] was ~10000 nM, the IC50 [6, 19] was ~3000 nM and the Kd [13] was ~50 nM. For the same compound, the “binding selectivity for STAT3 over STAT1 and STAT4” value ([13]; BLI Kd) was ~ 20 fold, the proteome-wide selectivity [14] was “no measurable effect” and the “DNA binding activity of STAT3” value [15] was “only modestly reduces”. For the same compound, the Ki [8] was 9 nM, the “effect on the levels of STAT3 protein” value [1] was “no significant effect” and the “effect on protein levels of STAT3 in MOLM-16 tumors” value [7] was “no significant effect”. For the same compound, the Kd [16] was 1000 to 2000 nM and the “effect on the growth of MOLM-16 tumors” value [17] was “no effect”.
With `CC(C)C[C@H](NC(=O)[C@H](CCc1ccccc1)NC(=O)CN1CCOCC1)C(=O)N[C@@H](Cc1ccccc1)C(=O)N[C@@H](CC(C)C)C(=O)[C@@]1(C)CO1` [carfilzomib, reference compound] the “effect on SD-36-induced depletion” value [1] was “blocked”.
With `NC(=O)CC[C@H](NC(=O)[C@@H]1CCC2CCCC[C@H](NC(=O)c3cc4cc(OP(=O)(O)O)ccc4[nH]3)C(=O)N21)C(=O)NCc1ccccc1` (stereo partly drawn) [compound 2, 2-((3S,6S)-3-((S)-5-Amino-1-(benzylamino)-1,5-dioxopentan-2-ylcarbamoyl)-5-oxodecahydropyrrolo[1,2-a]azocin-6-ylcarbamoyl)-1H-indol-5-yl dihydrogen phosphate] the “suppressing STAT3 activity in cells” value ([6]; cells) was “ineffective” and the Ki [8] was 39 nM.
`NC(=O)CC[C@H](NC(=O)[C@@H]1CCC2CCCC[C@H](NC(=O)c3cc4cc(C(F)(F)P(=O)(O)O)ccc4[nH]3)C(=O)N21)C(=O)NCc1ccccc1` (stereo partly drawn) [compound 3, (2-((3S,6S)-3-((S)-5-Amino-1-(benzylamino)-1,5-dioxopentan-2-ylcarbamoyl)-5-oxodecahydropyrrolo[1,2-a]azocin-6-ylcarbamoyl)-1H-indol-5-yl)difluoromethylphosphonic acid] was tested, and the Ki [8] was 7 nM and the “binding potency relative to compound 2” value ([8]; Ki ratio) was 5 times.
`Nc1cccc2c1CN(C1CCC(=O)NC1=O)C2=O` (centres unmarked) [lenalidomide, reference compound] was tested, and the IC50 [9] was ~4000 nM, the IC50 ([10]; Homo sapiens, read-out: IC50, proliferation) was > 10000 nM and the “effect on STAT3 transcriptional activity” value ([6]; MOLM-16 STAT3 reporter, 24 hr) was “no significant effect”. The “effect on SD-36-induced depletion” value [1] was “blocked”.
